In ChEMBL document CHEMBL3098049, “Concise synthesis and biological evaluation of 2-Aroyl-5-amino benzo[b]thiophene derivatives as a novel class of potent antimitotic agents” (J Med Chem, 2013):
The source made the active and inactive calls. The calls are words filed in the database; no cut-off is given here.

Columns and labels:
[1] = target: Tubulin (Homo sapiens) (UniProt P68371+Q9H4B7+P0DPH7+P68366+Q13509+Q71U36+P04350+Q3ZCM7+P07437+P68363+Q9BQE3+Q6PEY2+Q13885+Q9BVA1+Q9BUF5); experiment: Displacement of [3H]-colchicine from tubulin (unknown origin) at 5 uM after 10 mins relative to control; format: protein-complex assay
[2] = system: HeLa; experiment: Cell cycle arrest in human HeLa cells assessed as accumulation at G2/M phase at 15 to 30 nM after 24 hrs by propidium iodide staining-based flow cytometric analysis relative to control; format: functional
In short: (§1)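 HeLa cells (5 × 10⁵) treated for 24 h. Harvested, fixed in 70% ethanol chilled to 0 °C, then suspended in RNase with 0.1% Triton X-100. DNA stained with PI, analysed by flow cytometry as DNA-content histograms. Mean of three independent experiments.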

[3] = system: HeLa; experiment: Downregulation of cdc25c protein expression in human HeLa cells at 10 to 100 nM after 24 to 48 hrs by Western blot analysis; format: functional, cell-based
In short: (§2)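 HeLa cultures treated 24 or 48 h, washed in cold PBS, lysed 30 min at 0 °C, clarified at 15000g. 20 μg protein run on 7.5−15% gradient SDS-PAGE and blotted to PVDF. Primary antibodies 2 h at room temperature, peroxidase secondary 60 min, ECL detection. Membranes stripped and reprobed for β-actin as loading control.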

[4] = system: HeLa; experiment: Downregulation of Bcl-2 protein expression in human HeLa cells at 10 to 100 nM after 24 to 48 hrs by Western blot analysis; format: functional, cell-based; in short: as §2
[5] = target: T1, M-phase inducer phosphatase 3 (Homo sapiens) (UniProt P30307); experiment: Increase of cdc25c phosphorylation at Ser216 in human HeLa cells at 10 to 100 nM after 48 hrs by Western blot analysis; format: cell-based; in short: as §2
T1 sequence (whole entry): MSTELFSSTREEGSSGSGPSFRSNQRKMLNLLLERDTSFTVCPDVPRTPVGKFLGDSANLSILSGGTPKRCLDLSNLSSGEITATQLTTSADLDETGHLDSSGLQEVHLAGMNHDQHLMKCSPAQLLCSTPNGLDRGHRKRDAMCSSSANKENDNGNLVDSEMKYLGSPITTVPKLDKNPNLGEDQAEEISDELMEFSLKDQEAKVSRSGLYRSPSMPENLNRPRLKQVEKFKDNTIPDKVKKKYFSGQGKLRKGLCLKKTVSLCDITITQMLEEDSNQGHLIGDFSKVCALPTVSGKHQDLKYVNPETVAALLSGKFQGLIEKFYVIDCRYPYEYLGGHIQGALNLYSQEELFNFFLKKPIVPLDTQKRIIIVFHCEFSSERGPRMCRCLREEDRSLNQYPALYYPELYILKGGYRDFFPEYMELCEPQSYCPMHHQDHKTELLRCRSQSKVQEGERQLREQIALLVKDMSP

[6] = Selectivity ratio of IC50 for HUVEC to IC50 for human Molt4/C8 cells; format: ADME, cell-based; conditions: HUVEC and Molt4/C8 cells, read-out: Ratio IC50
[7] = system: HeLa; experiment: Induction of mitochondrial ROS generation in human HeLa cells at 15 to 250 nM by H2-DCFDA staining-based flow cytometric analysis; format: functional, cell-based; conditions: TDE = time-dependent effect
In short: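 HeLa cells incubated 24 or 48 h with compound, stained with H₂-DCFDA, and intracellular ROS measured by flow cytometry. Mean of three independent experiments.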

[8] = system: HeLa; experiment: Induction of DNA damage in human HeLa cells assessed as upregulation of gamma-H2A.X protein expression at 10 nM after 48 hrs by Western blot analysis; format: functional, cell-based; in short: as §2
[9] = Selectivity ratio of IC50 for HUVEC to IC50 for human CEM/0 cells; format: ADME, cell-based; conditions: HUVEC and CEM/0 cells, read-out: Ratio IC50
[10] = Selectivity ratio of IC50 for HUVEC to IC50 for human HeLa cells; format: ADME, cell-based; conditions: HUVEC and HeLa cells, read-out: Ratio IC50
[11] = Selectivity ratio of IC50 for HUVEC to IC50 for mouse FM3A/0 cells; format: ADME, cell-based; conditions: HUVEC and FM3A/0 cells, read-out: Ratio IC50
[12] = system: HeLa; experiment: Induction of apoptosis in human HeLa cells assessed as caspase-9 cleavage at 10 to 100 nM after 24 to 48 hrs by Western blot analysis; format: functional, cell-based; in short: as §2
[13] = system: HeLa; experiment: Cell cycle arrest in human HeLa cells assessed as accumulation at G2/M phase after 24 hrs by propidium iodide staining-based flow cytometric analysis; format: functional; in short: as §1
[14] = system: HeLa; experiment: Induction of apoptosis in human HeLa cells assessed as caspase-3 cleavage at 10 to 100 nM after 24 to 48 hrs by Western blot analysis; format: functional, cell-based; in short: as §2
[15] = Inhibition of bovine brain tubulin polymerization preincubated for 15 mins followed by GTP addition measured for 20 mins by turbidometric analysis; set-up: species or system Bos taurus
[16] = target: T1, M-phase inducer phosphatase 3 (Homo sapiens); experiment: Increase of cdc25c phosphorylation at Ser216 in human HeLa cells at 10 to 100 nM after 24 hrs by Western blot analysis; format: cell-based; in short: as §2
[17] = system: MNNG-HOS; experiment: Cytotoxicity against human MNNG-HOS cells; format: functional, cell-based; conditions: HOS-TE85
[18] = system: MNNG-HOS; experiment: Antitumor activity against human MNNG-HOS cells xenografted in Balb/c-nu mouse assessed as reduction in tumor weight at 50 mg/kg, ip administered once every 3 days for 9 days measured after day 18; format: functional, organism-based; set-up: dose 50 mg/kg; conditions: HOS-TE85
In short: (§3)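 MNNG/HOS osteosarcoma cells grown to exponential phase, suspended in FBS-free MEM (10⁷ cells/mL), 0.1 mL injected into back hypodermis of nude mice. At ~100 mm³, 12 mice randomised to three groups (vehicle, CA-4P in isotonic saline, test in 5% DMSO/olive oil). 50 mg/kg ip at 0.01 mL/g on days 0, 3, 6, 9. Tumour volume and body weight tracked; tumours excised and weighed day 18; […].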

[19] = system: L1210; experiment: Cytotoxicity against mouse L1210 cells assessed as growth inhibition after 48 hrs by coulter counting analysis; format: functional, cell-based; conditions: L1210, 48 h
In short: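 Cells suspended at (3−5) × 10⁵ cells/mL and mixed 1:1 with compound dilutions. Incubated 48 h at 37 °C, counted with a Coulter counter. IC₅₀ = concentration inhibiting proliferation by 50%. Mean of at least three independent experiments.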

[20] = Selectivity ratio of IC50 for HUVEC to IC50 for mouse L1210 cells; format: ADME, cell-based; conditions: HUVEC and L1210 cells, read-out: Ratio IC50
[21] = system: MNNG-HOS; experiment: Antitumor activity against human MNNG-HOS cells xenografted in Balb/c-nu mouse assessed as tumor growth inhibition at 50 mg/kg, ip measured on day 18 relative to vehicle-treated control; format: functional; conditions: HOS-TE85, ip, 432 h, route intraperitoneal, read-out: TGI; in short: as §3
[22] = system: HeLa; experiment: Induction of apoptosis in human HeLa cells assessed as PARP cleavage at 10 nM after 24 hrs by Western blot analysis; format: functional, cell-based; in short: as §2
[23] = system: HeLa; experiment: Induction of DNA damage in human HeLa cells assessed as upregulation of gamma-H2A.X protein expression at 100 nM after 24 hrs by Western blot analysis; format: functional, cell-based; in short: as §2
[24] = system: HeLa; experiment: Induction of mitochondrial membrane depolarization in human HeLa cells after 24 to 48 hrs by JC-1 staining-based fluorescence assay; format: functional, cell-based
In short: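 HeLa cells treated 24 or 48 h, then stained with JC-1. Cells with depolarised mitochondria quantified by flow cytometry. Mean of three independent experiments.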

SMILES: COc1cc(C(=O)c2cc3cc(N)cc(OC)c3s2)cc(OC)c1OC
- inhibition [1]: 97%
- Activity [2]: >80%
- Activity [3]: Active
- Activity [4]: Active
- Activity [5]: inactive
- selectivity ratio [6]: 460
- Activity [7]: tde
- Activity [8]: Active
- selectivity ratio [9]: 460
- selectivity ratio [10]: 460
- selectivity ratio [11]: 460
- Activity [12]: Active
- Activity [13]: Dose-dependent effect
- Activity [14]: Active
- IC50 [15]: 520 nM
- Activity [16]: Active
- IC50 [17]: 1 nM
- Activity [18]: Active
- IC50 [19]: 5 nM
- selectivity ratio [20]: 460
- inhibition in vivo at 50 mg/kg [21]: 62%
- Activity [22]: Active
- Activity [23]: Active
- Activity [24]: Dose-dependent effect
